Assay results taken from article PMC12393906 (Molecular Therapy, 2025).

Legend:
human platelets = experiment: Platelet aggregation assay and ATP secretion; type: cell-based; settings: 1 μM; 0.015 U/ml thrombin or 0.05 µg/ml CRP
In short: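 Washed human platelets, isolated from ACD blood with PGE1 washes and resuspended in HEPES-Tyrode, were pretreated 20 min at 37°C with 0.1% DMSO vehicle or test compound. After agonist addition, aggregation and ATP secretion were recorded in a lumi-aggregometer at 37°C, stirring at 1,000 rpm.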

Recombinant human ERO1α = biological target: T1, Recombinant human ERO1α (Homo sapiens, UniProt Q96HE7); experiment: fluorescence-based ERO1α activity assay; type: biochemical; settings: read-out: IC50 (ERO1α activity); mean ± SD, n = 3
T1 sequence (Q96HE7 24-468): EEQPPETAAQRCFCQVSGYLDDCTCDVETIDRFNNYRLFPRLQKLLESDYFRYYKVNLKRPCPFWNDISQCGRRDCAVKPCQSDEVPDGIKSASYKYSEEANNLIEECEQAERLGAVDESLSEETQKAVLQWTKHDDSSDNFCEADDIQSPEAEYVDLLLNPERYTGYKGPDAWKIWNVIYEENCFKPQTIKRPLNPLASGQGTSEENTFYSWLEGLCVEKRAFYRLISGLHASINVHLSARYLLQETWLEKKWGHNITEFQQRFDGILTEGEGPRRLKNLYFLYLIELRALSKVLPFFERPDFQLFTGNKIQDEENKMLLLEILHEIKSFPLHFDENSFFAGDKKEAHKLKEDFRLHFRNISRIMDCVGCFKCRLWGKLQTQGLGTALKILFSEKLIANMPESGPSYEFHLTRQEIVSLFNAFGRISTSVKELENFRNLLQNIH

C57BL/6 mice [1] = experiment: Complete blood counts after intravenous injection; type: in vivo, mouse; settings: iv 0.3 μg/g BW; 10 min and 8 h after injection
C57BL/6 mice [2] = experiment: Ex vivo platelet activation after intravenous injection; type: in vivo, mouse; settings: iv 0.3 μg/g BW; blood collected 10 min later
In short: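 C57BL/6 mice (8–12 weeks, both sexes) received iv vehicle (1% DMSO in saline) or test compound at 0.3 μg/g BW. Blood was drawn 10 min later and washed platelets were isolated. Platelets were stimulated with agonist for 5 min at 37°C and stained 15 min for P-selectin and activated αIIbβ3 (JON/A). Flow cytometry read-out was geometric mean fluorescence intensity.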

mouse platelets [3] = experiment: CCL5/RANTES in platelet releasates; type: cell-based
In short: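 Washed mouse platelets (5 × 10^8 cells/mL) were pretreated 20 min at 37°C with 0.1% DMSO vehicle or test compound. They were then stimulated 10 min with 0.01 U/mL thrombin or 0.05 μg/mL CRP. CCL5/RANTES in the collected supernatant was quantified by ELISA.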

Amplex Red assay = type: biochemical; settings: Figure 1M, concentration not given
mouse platelets [4] = experiment: Platelet aggregation assay and ATP secretion; type: cell-based
In short: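 Washed mouse platelets (WT control, C57BL/6 or Ero1α/β-null) were pretreated 20 min at 37°C with 0.1% DMSO vehicle or test compound. After agonist addition, aggregation and ATP secretion were recorded together in a lumi-aggregometer at 37°C with stirring at 1,000 rpm.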

[5] = 1 or 2.5 μM, 0.015 U/mL thrombin or 0.05 μg/mL CRP

With `O=C(O)c1cc(N2N=C(C(F)(F)F)/C(=C/c3ccc(-c4ccccc4)o3)C2=O)ccc1Cl` [EN460] the “platelet aggregation and ATP secretion” value (human platelets) was “had no effect”, the IC50 (Recombinant human ERO1α) was 5.5 ± 1.6 µM and the “complete blood counts (CBCs)” value (C57BL/6 mice [1]) was “did not alter CBCs”. The “P-selectin exposure and αIIbβ3 integrin activation following thrombin stimulation (ex vivo)” value (C57BL/6 mice [2]) was “moderate but significant reduction”, the “CCL5 secretion in resting and activated platelets” value (mouse platelets [3]; 5 μM) was “appeared to increase CCL5 secretion” and the “CCL5 secretion from activated platelets” value (mouse platelets [3]; various concentrations (1-5 μM), thrombin) was “inhibits CCL5 secretion”. The “inhibition of H2O2 activity” value (Amplex Red assay) was “inhibits H2O2 activity”, the ATP secretion (mouse platelets [4]; 1 μM, 0.5 µM U46619) was “without affecting ATP secretion” and the platelet aggregation (mouse platelets [4]; 1 μM, 0.5 µM U46619) was “completely inhibited U46619-induced platelet aggregation”. The “platelet aggregation and ATP secretion” value (mouse platelets [4]; 5 μM, 0.5 µM U46619) was “abolished both responses”, the “platelet aggregation and ATP secretion” value (mouse platelets [4]; 5 μM, 0.015 U/mL thrombin or 0.05 μg/mL CRP) was “markedly inhibited platelet aggregation and ATP secretion” and the “platelet aggregation and ATP secretion” value (mouse platelets [4]; 1-5 µM, 0.5 µM A23187) was “also inhibited platelet aggregation and ATP secretion”. For the same molecule, the “platelet aggregation and ATP secretion” value (mouse platelets [4]; 1-5 µM, high concentration of thrombin (0.1 U/ml)) was “significantly inhibited both responses”, the ATP secretion (mouse platelets [4]; [5]) was “had no effect on ATP secretion” and the platelet aggregation (mouse platelets [4]; [5]) was “significantly inhibited aggregation”. For the same molecule, the “platelet aggregation and ATP secretion” value (mouse platelets [4]; 2.5 or 5 μM, high concentration of CRP (0.2 µg/ml)) was “significantly inhibited both responses”.
